Activity calls are given as the source filed them. The rule behind the calls is not given here.
Assays:
[1] = system: Trichophyton mentagrophytes; experiment: Antifungal activity against Trichophyton mentagrophytes A-280 USPHS assessed as growth inhibition by agar dilution method; assay type: functional
[2] = system: Salmonella typhi; experiment: Antibacterial activity against Salmonella typhi 115 assessed as growth inhibition after 24 hrs by dilution tube method; assay type: functional, Salmonella enterica subsp. enterica serovar Typhi; details: Salmonella enterica, 115, 24 h
How it was run: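 Dilution tube method in Tryptone Soya Broth; MIC (μg/ml) taken as highest dilution preventing visible growth; duplicates at every concentration; nitrofurantoin reference run under same conditions.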

[3] = Acute toxicity in ip dosed mouse; assay type: organism-based; details: in vivo
How it was run: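 Mice dosed intraperitoneally; LD50 determined.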

[4] = system: Enterococcus faecalis; experiment: Antibacterial activity against Streptococcus faecalis ATCC 10541 assessed as growth inhibition after 24 hrs by dilution tube method; assay type: functional; details: ATCC 10541, 24 h
How it was run: (§1)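 Broth tube dilution in Tryptone Soya Broth, duplicate tubes at each concentration. MIC (μg/ml) was the highest dilution preventing visible growth. Nitrofurantoin run under the same conditions.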

[5] = system: Mycobacterium tuberculosis; experiment: Antibacterial activity against Mycobacterium tuberculosis H37Rv assessed as growth inhibition by serial dilution method; assay type: functional
How it was run: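 M. tuberculosis H37Rv maintained on Lowenstein–Jensen medium; tested in Youman's medium by serial dilution.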

[6] = system: Candida albicans; experiment: Antifungal activity against Candida albicans SKF 2270 assessed as growth inhibition by agar dilution method; assay type: functional
[7] = system: Nannizzia gypsea; experiment: Antifungal activity against Microsporum gypseum 153 CSTM assessed as growth inhibition by agar dilution method; assay type: functional
[8] = system: Nippostrongylus brasiliensis; experiment: Anthelmintic activity against larvae stage of Nippostrongylus brasiliensis infected in rat assessed as decrease in worm load at 250 mg/kg, po administered on day 8 post infection; assay type: functional, organism-based; set-up: dose 250 mg/kg
How it was run: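 Young male rats (25–30 g, University of Freiburg strain), 3 per compound, infected with 500 infective larvae; single 250 mg/kg oral dose on day 8. Worm loads of treated and control groups compared; 90% deparasitization taken as active. Whitlock–Bliss technique as modified by Steward.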

[9] = system: Microsporum canis; experiment: Antifungal activity against Microsporum canis VM-200 USPHS assessed as growth inhibition by agar dilution method; assay type: functional
[10] = system: Escherichia coli; experiment: Antibacterial activity against Escherichia coli 114 assessed as growth inhibition after 24 hrs by dilution tube method; assay type: functional; details: Escherichia coli, 114, 24 h; how it was run: as §1
[11] = system: Histoplasma capsulatum; experiment: Antifungal activity against Histoplasma capsulatum RNSH Hi-70 1/2 assessed as growth inhibition by agar dilution method; assay type: functional
[12] = system: Pseudomonas aeruginosa; experiment: Antibacterial activity against Pseudomonas aeruginosa ATCC 10145 assessed as growth inhibition after 24 hrs by dilution tube method; assay type: functional; details: ATCC 10145, 24 h; how it was run: as §1
[13] = system: Klebsiella pneumoniae; experiment: Antibacterial activity against Klebsiella pneumoniae ATCC 10031 assessed as growth inhibition after 24 hrs by dilution tube method; assay type: functional; details: ATCC 10031, 24 h; how it was run: as §1
[14] = system: Rodentolepis nana; experiment: Anthelmintic activity against viable ova stage of Hymenolepis nana infected in rat assessed as decrease in intestinal worm load at 250 mg/kg, po measured on day 3; assay type: functional, organism-based; set-up: dose 250 mg/kg
How it was run: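 Young male rats (25–30 g, University of Freiburg strain) infected with 200 viable ova, then given a single 250 mg/kg oral dose. Worms from each rat's small intestine collected and scored on day 3. A mean score of 0–10% of control taken as active.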

[15] = system: Trichophyton rubrum; experiment: Antifungal activity against Trichophyton rubrum 252 CSTM assessed as growth inhibition by agar dilution method; assay type: functional
[16] = system: Agrobacterium tumefaciens; experiment: Antibacterial activity against Agrobacterium tumefaciens NRRL B-36 assessed as growth inhibition after 24 hrs by dilution tube method; assay type: functional; details: NRRL B-36, 24 h; how it was run: as §1
[17] = system: Staphylococcus aureus; experiment: Antibacterial activity against Staphylococcus aureus ATCC 6538 assessed as growth inhibition after 24 hrs by dilution tube method; assay type: functional; details: ATCC 6538, 24 h; how it was run: as §1
[18] = system: Cryptococcus neoformans; experiment: Antifungal activity against Cryptococcus neoformans 103 assessed as growth inhibition by agar dilution method; assay type: functional

## C[N+](C)(CCCCCCOc1c(Br)cc(Br)cc1Br)Cc1ccc(Br)o1.[Br-]
[1]
  MIC: > 200 µg/mL
[2]
  MIC: 50 µg/mL
[3]
  LD50: 25 mg/kg
[4]
  MIC: 5 µg/mL
[5]
  MIC: 10 µg/mL
[6]
  MIC: > 200 µg/mL
[7]
  MIC: > 200 µg/mL
[8]
  Activity: inactive
[9]
  MIC: 100 µg/mL
[10]
  MIC: 100 µg/mL
[11]
  MIC: 25 µg/mL
[12]
  MIC: 1.5 µg/mL
[13]
  MIC: 1.5 µg/mL
[14]
  Activity: inactive
[15]
  MIC: > 200 µg/mL
[16]
  MIC: 7.5 µg/mL
[17]
  MIC: 2 µg/mL
[18]
  MIC: 25 µg/mL

## C[N+](C)(CCCCCCOc1c(Br)cc(Br)cc1Br)Cc1ccc([N+](=O)[O-])o1.[Br-]
[1]
  MIC: > 200 µg/mL
[2]
  MIC: 100 µg/mL
[3]
  LD50: 75 mg/kg
[4]
  MIC: 25 µg/mL
[5]
  MIC: 10 µg/mL
[6]
  MIC: > 200 µg/mL
[7]
  MIC: 100 µg/mL
[8]
  Activity: inactive
[9]
  MIC: 100 µg/mL
[10]
  MIC: 200 µg/mL
[11]
  MIC: 25 µg/mL
[12]
  MIC: 2.5 µg/mL
[13]
  MIC: 5 µg/mL
[14]
  Activity: inactive
[15]
  MIC: 100 µg/mL
[16]
  MIC: 25 µg/mL
[17]
  MIC: 10 µg/mL
[18]
  MIC: 100 µg/mL

## Cc1cc(OCCCC[N+](C)(C)Cc2ccc([N+](=O)[O-])o2)c(C(C)C)cc1Cl.[Br-]
[1]
  MIC: > 200 µg/mL
[2]
  MIC: > 200 µg/mL
[3]
  LD50: 75 mg/kg
[4]
  MIC: 25 µg/mL
[5]
  MIC: 10 µg/mL
[6]
  MIC: > 200 µg/mL
[7]
  MIC: > 200 µg/mL
[8]
  Activity: inactive
[9]
  MIC: > 200 µg/mL
[10]
  MIC: > 200 µg/mL
[11]
  MIC: > 200 µg/mL
[12]
  MIC: 1.5 µg/mL
[13]
  MIC: 5 µg/mL
[14]
  Activity: inactive
[15]
  MIC: > 200 µg/mL
[16]
  MIC: 25 µg/mL
[17]
  MIC: 7.5 µg/mL
[18]
  MIC: 25 µg/mL

## Cc1cc(OCCCCC[N+](C)(C)Cc2ccc([N+](=O)[O-])o2)c(C(C)C)cc1Cl.[Br-]
[1]
  MIC: > 200 µg/mL
[2]
  MIC: 50 µg/mL
[3]
  LD50: 50 mg/kg
[4]
  MIC: 10 µg/mL
[5]
  MIC: 5 µg/mL
[6]
  MIC: > 200 µg/mL
[7]
  MIC: 100 µg/mL
[8]
  Activity: inactive
[9]
  MIC: 100 µg/mL
[10]
  MIC: > 200 µg/mL
[11]
  MIC: 100 µg/mL
[12]
  MIC: 2.5 µg/mL
[13]
  MIC: 2.5 µg/mL
[14]
  Activity: inactive
[15]
  MIC: 100 µg/mL
[16]
  MIC: 25 µg/mL
[17]
  MIC: 10 µg/mL
[18]
  MIC: 25 µg/mL

## Cc1cc(OCCCCC[N+](C)(C)Cc2ccc(Br)o2)c(C(C)C)cc1Cl.[Br-]
[1]
  MIC: 100 µg/mL
[2]
  MIC: 50 µg/mL
[3]
  LD50: 37.5 mg/kg
[4]
  MIC: 5 µg/mL
[5]
  MIC: 10 µg/mL
[6]
  MIC: > 200 µg/mL
[7]
  MIC: > 200 µg/mL
[8]
  Activity: inactive
[9]
  MIC: 100 µg/mL
[10]
  MIC: 100 µg/mL
[11]
  MIC: 100 µg/mL
[12]
  MIC: 2.5 µg/mL
[13]
  MIC: 2.5 µg/mL
[14]
  Activity: inactive
[15]
  MIC: > 200 µg/mL
[16]
  MIC: 10 µg/mL
[17]
  MIC: 2.5 µg/mL
[18]
  MIC: 10 µg/mL

## Cc1cc(OCCCC[N+](C)(C)Cc2ccc(Br)o2)c(C(C)C)cc1Cl.[Br-]
[1]
  MIC: 50 µg/mL
[2]
  MIC: > 200 µg/mL
[3]
  LD50: 25 mg/kg
[4]
  MIC: 7.5 µg/mL
[5]
  MIC: 7.5 µg/mL
[6]
  MIC: 50 µg/mL
[7]
  MIC: 50 µg/mL
[8]
  Activity: inactive
[9]
  MIC: 75 µg/mL
[10]
  MIC: > 200 µg/mL
[11]
  MIC: > 200 µg/mL
[12]
  MIC: 2.5 µg/mL
[13]
  MIC: 2.5 µg/mL
[14]
  Activity: inactive
[15]
  MIC: > 200 µg/mL
[16]
  MIC: 25 µg/mL
[17]
  MIC: 2.5 µg/mL
[18]
  MIC: 25 µg/mL

## C[N+](C)(CCCCCOc1c(Br)cc(Br)cc1Br)Cc1ccc(Br)o1.[Br-]
[1]
  MIC: > 200 µg/mL
[2]
  MIC: 50 µg/mL
[3]
  LD50: 25 mg/kg
[4]
  MIC: 7.5 µg/mL
[5]
  MIC: 10 µg/mL
[6]
  MIC: > 200 µg/mL
[7]
  MIC: > 200 µg/mL
[8]
  Activity: inactive
[9]
  MIC: > 200 µg/mL
[10]
  MIC: 100 µg/mL
[11]
  MIC: 100 µg/mL
[12]
  MIC: 2 µg/mL
[13]
  MIC: 1.5 µg/mL
[14]
  Activity: inactive
[15]
  MIC: > 200 µg/mL
[16]
  MIC: 25 µg/mL
[17]
  MIC: 2 µg/mL
[18]
  MIC: 25 µg/mL

## C[N+](C)(CCCCOc1c(Br)cc(Br)cc1Br)Cc1ccc(Br)o1.[Br-]
[1]
  MIC: > 200 µg/mL
[2]
  MIC: 100 µg/mL
[3]
  LD50: 37.5 mg/kg
[4]
  MIC: 25 µg/mL
[5]
  MIC: 50 µg/mL
[6]
  MIC: > 200 µg/mL
[7]
  MIC: > 200 µg/mL
[8]
  Activity: inactive
[9]
  MIC: > 200 µg/mL
[10]
  MIC: > 200 µg/mL
[11]
  MIC: 50 µg/mL
[12]
  MIC: 5 µg/mL
[13]
  MIC: 7.5 µg/mL
[14]
  Activity: inactive
[15]
  MIC: > 200 µg/mL
[16]
  MIC: 50 µg/mL
[17]
  MIC: 5 µg/mL
[18]
  MIC: 25 µg/mL

## C[N+](C)(CCCCCCCCOc1c(Br)cc(Br)cc1Br)Cc1ccc(Br)o1.[Br-]
[1]
  MIC: > 200 µg/mL
[2]
  MIC: > 200 µg/mL
[4]
  MIC: 4 µg/mL
[5]
  MIC: 50 µg/mL
[6]
  MIC: > 200 µg/mL
[7]
  MIC: > 200 µg/mL
[9]
  MIC: > 200 µg/mL
[10]
  MIC: > 200 µg/mL
[11]
  MIC: > 200 µg/mL
[12]
  MIC: 2 µg/mL
[13]
  MIC: 4 µg/mL
[15]
  MIC: > 200 µg/mL
[16]
  MIC: 7.5 µg/mL
[17]
  MIC: 3 µg/mL
[18]
  MIC: 4 µg/mL

## C[N+](C)(CCCCCCCCCCOc1c(Br)cc(Br)cc1Br)Cc1ccc(Br)o1.[Br-]
[1]
  MIC: > 200 µg/mL
[2]
  MIC: > 200 µg/mL
[4]
  MIC: 4 µg/mL
[5]
  MIC: 50 µg/mL
[6]
  MIC: > 200 µg/mL
[7]
  MIC: > 200 µg/mL
[9]
  MIC: > 200 µg/mL
[10]
  MIC: > 200 µg/mL
[11]
  MIC: > 200 µg/mL
[12]
  MIC: 2 µg/mL
[13]
  MIC: 3 µg/mL
[15]
  MIC: > 200 µg/mL
[16]
  MIC: 7.5 µg/mL
[17]
  MIC: 10 µg/mL
[18]
  MIC: 4 µg/mL

Reference: ChEMBL document CHEMBL3244174, “Synthesis and biological activity of some new furan quaternary salts” (J Med Chem, 1977)
